Measurements from different studies.
Each line is one published result; the experiments were not run side by side. pIC50: −log10 of the molar value.
DRD3: D(3) dopamine receptor (DRD3, Homo sapiens, UniProt P35462)
SLC6A3: Sodium-dependent dopamine transporter (SLC6A3, Homo sapiens, UniProt Q01959)
HDAC5: Histone deacetylase 5 (HDAC5, Homo sapiens, UniProt Q9UQL6)

Nc1cnccc1Nc1ccc(Cl)c(Cl)c1
pIC50 (DNA repair nuclease/redox regulator APEX1 (APEX1, Homo sapiens, UniProt P27695); enzyme activity, inhibitor): < 4.00

Cc1[nH]c(C)c(S(=O)(=O)Nc2ccc(C(F)(F)F)c(Cl)c2)c1C(=O)N1CCc2ccccc21
pIC50 (DRD3; G protein activation, antagonist, BRET): 4.68

CCCN(CCC)S(=O)(=O)c1ccc(C(=O)O)cc1
pIC50 (Taste receptor type 2 member 16 (TAS2R16, Homo sapiens, UniProt Q9NYV7, N96T); inositol phosphate, antagonist, TR-FRET): 2.66

CNc1nc(C#Cc2ccc(Cl)s2)nc2c1ncn2[C@H]1[C@H](O)[C@H](O)[C@]2(C(=O)OC)C[C@H]12
pIC50 (SLC6A3; transporter uptake, inhibitor, radiometric): 6.42

Cc1[nH]c(C)c(S(=O)(=O)Nc2ccc(C(F)(F)F)c(Cl)c2)c1C(=O)N1CCCC1
pIC50 (DRD3; β-arrestin recruitment, antagonist): 5.55

COc1c(Cl)cccc1Nc1c(-c2ccncc2OC[C@@H]2COCCO2)[nH]c2c1C(=O)NCC2
pIC50 (Discoidin domain-containing receptor 2 (DDR2, Homo sapiens, UniProt Q16832); ligand displacement, TR-FRET): 7.28

O=C(NO)c1ccc(Cn2cnc3c(Nc4cccc([N+](=O)[O-])c4)ncnc32)cc1
pIC50 (HDAC5; enzyme activity, inhibitor): 5.94

CN(C)C(=O)c1cc2cnc(Nc3ccc(-c4cccc5c(=O)cc(N6CCOCC6)oc45)cc3)nc2n1C1CCCC1
pIC50 (DNA-dependent protein kinase catalytic subunit (PRKDC, Homo sapiens, UniProt P78527); enzyme activity, inhibitor): 6.69

CCc1ccc(NS(=O)(=O)c2c(C)[nH]c(C)c2C(=O)N2CCC(F)(F)C2)cc1Cl
pIC50 (DRD3; G protein activation, antagonist, BRET): 5.80

COc1ccc(N(Cc2csc(-c3ccccc3)n2)C(=O)CCCCCC(=O)NO)cc1
pIC50 (HDAC5; enzyme activity, inhibitor): < 5.00

O[C@@H]1[C@H](O)[C@@H]2C[C@@H]2[C@H]1n1cnc2c(NCCC3CC3)ncnc21
pIC50 (SLC6A3; transporter uptake, inhibitor, radiometric): 5.03

Cc1cc(O)c(-c2ccc([C@@H](C)CN(C)C)cc2)c2c1[nH]c(=O)c1sccc12
pIC50 (Cyclin-dependent kinase 12, with cyclin K (CDK12, Homo sapiens, UniProt Q9NYV4); enzyme activity, inhibitor): < 6.00

Cc1[nH]c(C)c(S(=O)(=O)Nc2ccc(C(F)(F)F)c3ncccc23)c1C(=O)N1CCC(F)(F)C1
pIC50 (DRD3; G protein activation, antagonist, BRET): 4.82

NS(=O)(=O)c1ccc(Nc2nc(-c3cc4cc(Br)ccc4oc3=O)cs2)c(Br)c1
pIC50 (Carbonic anhydrase 12 (CA12, Homo sapiens, UniProt O43570); enzyme activity, inhibitor, absorbance): 5.21

Cc1[nH]c(C)c(S(=O)(=O)Nc2ccc(Cl)c(C(F)(F)F)c2)c1C(=O)N1CCC(F)(F)C1
pIC50 (DRD3; G protein activation, antagonist, BRET): 4.82

COc1ccc(N(Cc2csc(-c3ccc(C)cc3)n2)C(=O)CCCCCC(=O)NO)cc1
pIC50 (HDAC5; enzyme activity, inhibitor): < 5.00
